We go through two compounds from publication PMC7366207 (Journal of Antimicrobial Chemotherapy, 2020).

The format of data set [1] is in vivo, human. The following applies: oral 30 mg/day, steady state.
The format of data set [2] is in vivo, human. The note with it: LATTE. Put shortly:
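LATTE participants received oral drug 10, 30 or 60 mg once daily with two nucleoside analogues for 24 weeks, then with rilpivirine 25 mg daily to Week 72. Maximum on-treatment change from baseline in serum ALT and total bilirubin, regardless of dose, measured centrally as multiples of ULN. Linear regression on predicted UGT1A1/UGT1A9 activity, with covariates kept if P<0.05.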

A short description of data set [3]: Last oral lead-in cabotegravir trough. The format is in vivo, human. The note with it: for Low-versus-normal fold-change between mean cabotegravir trough concentrations: last oral trough on Day 1 (oral 30 mg); for Mean cabotegravir trough concentration: last oral trough on Day 1. Summed up:
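Human PK in LATTE-2 (4-weekly arm): daily oral 30 mg plus abacavir/lamivudine for 20 weeks. Day 1 trough taken 20–28 h after the last home oral dose. Plasma drug measured by validated LC-MS (LLOQ 25 ng/mL). Predicted UGT1A1 activity: normal with no *6/*28/*37 (*36 counted as wild type), reduced with one copy, low with two. Fold-change taken as the ratio of mean troughs.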

A further data set concerns UGT1A1. The note with it: cited from earlier work.
The next data set concerns UGT1A9. The note with it: cited from earlier work.
Data set [4] deals with uridine 5′-diphospho-glucuronosyltransferase (UGT). The note with it: cited from earlier work.
For data set [5] the following is noted: cited from earlier work.
For data set [6] the following is noted: oral dolutegravir 50 mg/day; same allele and activity definitions; cited from earlier work.
For another data set, the system named is cytochrome P450 3A4. The following applies: cited from earlier work.
Setting [7] is: fast versus normal predicted UGT1A9 activity.
The mark [8] stands for this setting: low versus normal predicted UGT1A1 activity.
Where [9] appears, read: oral 10, 30 and 60 mg, fast versus normal predicted UGT1A9 activity.
Setting [10] is: oral 10, 30 and 60 mg, low versus normal predicted UGT1A1 activity.

With `C[C@H]1CO[C@@H]2Cn3cc(C(=O)NCc4ccc(F)cc4F)c(=O)c(O)c3C(=O)N12` [cabotegravir], in [1], the “Association of predicted UGT1A9 activity with exposure measures” value was “not significantly associated”, the “Elevation in oral AUCtau associated with low predicted UGT1A1 activity” value is 41% and the “Elevation in oral Cmax associated with low predicted UGT1A1 activity” value is 28%. In data set [1] (setting [7]), the “AUCtau, fold-change in exposure (fast versus normal)” value is on record as 1.04 fold; the “Cmax, fold-change in exposure (fast versus normal)” value is reported as 1.03 fold; the “Ctau, fold-change in exposure (fast versus normal)” value is reported as 0.98 fold. In addition, in data set [1] (setting [8]), the “AUCtau, fold-change in exposure (low versus normal)” value is given as 1.41 fold; the “Cmax, fold-change in exposure (low versus normal)” value is 1.28 fold; the “Ctau, fold-change in exposure (low versus normal)” value is 1.50 fold. Further, in data set [2] (setting [9]), the “ALT change from BL, fold-change (fast versus normal)” value is listed as 1.68 fold and the “Tbili change from BL, fold-change (fast versus normal)” value was 0.69 fold. Also, in data set [2] (setting [10]), the “ALT maximum change from baseline, fold-change (low versus normal)” value is reported as 0.68 fold and the “Tbili maximum change from baseline, fold-change (low versus normal)” value is given as 2.45 fold. For the same compound, in [2] (oral any dose), the “Association of predicted UGT1A1 activity with maximum change in ALT” value is on record as “no significant association”. In addition, the “Participants with maximum on-treatment ALT elevation ≥3× ULN” value in data set [2] (among the 5 participants with Tbili increases of 1.5× ULN or greater) is given as “none”. Further, the “Low-versus-normal fold-change between mean cabotegravir trough concentrations” value in data set [3] (4 weekly group) is reported as 1.57 fold. The “Mean cabotegravir trough concentration” value in data set [3] (4 weekly group, low predicted UGT1A1 activity) is 6.11 µg/mL. The “Mean cabotegravir trough concentration” value in [3] (4 weekly group, normal predicted UGT1A1 activity) was 3.88 µg/mL. Further, the “Low-versus-normal fold-change between mean cabotegravir trough concentrations” value in data set [3] (8 weekly arm) was 1.19 fold. Moreover, the “Mean cabotegravir trough concentration” value in data set [3] (8 weekly arm, low predicted UGT1A1 activity) is 5.10 µg/mL. The “Mean cabotegravir trough concentration” value in data set [3] (8 weekly arm, normal predicted UGT1A1 activity) was 4.28 µg/mL. Further, in the data set on UGT1A1, the “Effect on UGT1A1 expression or activity” value was “does not functionally affect UGT1A1 expression or activity” and the “Metabolism by UGT1A1” value is listed as “primarily metabolized by UGT1A1”. The “Metabolism by UGT1A9” value in the data set with UGT1A9 is “minor contribution by UGT1A9”. The “Inhibition or induction of UGT” value in [4] was “not an inhibitor or inducer”. Further, in data set [5], the Aqueous solubility result is reported as “low aqueous solubility”.

In the case of `C[C@@H]1CCO[C@H]2Cn3cc(C(=O)NCc4ccc(F)cc4F)c(=O)c(O)c3C(=O)N12` [dolutegravir], in data set [6], the “Increase in AUCtau associated with low UGT1A1 activity” value is 46% and the “Increase in Cmax associated with low UGT1A1 activity” value is 32%. Also, in the data set with cytochrome P450 3A4, the “Contribution of cytochrome P450 3A4 to metabolism” value is ~30%.
